# Experiments:
# [1] = n-Octanol/phosphate buffer partition coefficient, logP of the compound at pH 7.4 incubated for 85 mins by shake-flask method; type: physicochemical
# In short: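 Octanol–water partition by shake-flask: n-octanol with 0.15 M phosphate buffer pH 7.4 at 10:1 volumes. Buffer-phase absorbance read before mixing, then shaken 50 min and centrifuged at 2500 rpm for 35 min. Buffer absorbance read again; P = (Ai−Af)/Af × Vw/Vo.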
# T47D = assay: Antiproliferative activity against human T47D cells assessed as cell growth inhibition at 10 uM incubated for 48 hrs by sulforhodamine B assay relative to control; type: functional
# In short: (§1)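 NCI-60 single-dose screen at 10^-5 M. Cells grown in RPMI 1640 with 5% FBS and 2 mM L-glutamine, plated at 5,000–40,000 cells/well, and preincubated 24 h. Drug (DMSO stock) added and incubated 48 h at 37 °C, 5% CO2. Adherent cells fixed with cold TCA, stained with 0.4% SRB in 1% acetic acid, dye solubilized in 10 mM trizma base, A515 read. Percent growth taken against time-zero and untreated control.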
# Hs-578T = assay: Antiproliferative activity against human Hs-578T cells assessed as cell growth inhibition at 10 uM incubated for 48 hrs by sulforhodamine B assay relative to control; type: functional; in short: as §1
# DU-145 = assay: Antiproliferative activity against human DU-145 cells assessed as cell growth inhibition at 10 uM incubated for 48 hrs by sulforhodamine B assay relative to control; type: functional
# In short: (§2)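 NCI-60 one-dose prescreen at 10^-5 M. Cells grown in RPMI 1640 with 5% FBS and 2 mM glutamine, preincubated 24 h, then exposed 48 h at 37 °C. Adherent lines TCA-fixed, SRB-stained, A515 read. Growth percent relative to time-zero and control; negative values mean cell kill.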
# PC-3 = assay: Antiproliferative activity against human PC-3 cells assessed as cell growth inhibition at 10 uM incubated for 48 hrs by sulforhodamine B assay relative to control; type: functional; in short: as §1
# RXF 393 = assay: Antiproliferative activity against human RXF 393 cells assessed as cell growth inhibition at 10 uM incubated for 48 hrs by sulforhodamine B assay relative to control; type: functional; in short: as §1
# ACHN = assay: Antiproliferative activity against human ACHN cells assessed as cell growth inhibition at 10 uM incubated for 48 hrs by sulforhodamine B assay relative to control; type: functional
# In short: (§3)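 Single-dose NCI-60 prescreen at 10^-5 M. Cells in RPMI 1640 with 5% FBS and 2 mM L-glutamine, seeded 5,000–40,000 cells/well with 24 h preincubation, then drug exposure for 48 h at 37 °C under 5% CO2. Growth read by SRB staining of TCA-fixed cells at 515 nm against time-zero and untreated controls. Negative growth values denote cell kill.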
# A498 = assay: Antiproliferative activity against human A498 cells assessed as cell growth inhibition at 10 uM incubated for 48 hrs by sulforhodamine B assay relative to control; type: functional; in short: as §3
# OVCAR-8 = assay: Antiproliferative activity against human OVCAR-8 cells assessed as cell growth inhibition at 10 uM incubated for 48 hrs by sulforhodamine B assay relative to control; type: functional; in short: as §1
# OVCAR-3 = assay: Antiproliferative activity against human OVCAR-3 cells assessed as cell growth inhibition at 10 uM incubated for 48 hrs by sulforhodamine B assay relative to control; type: functional; in short: as §1
# UACC-62 = assay: Antiproliferative activity against human UACC-62 cells assessed as cell growth inhibition at 10 uM incubated for 48 hrs by sulforhodamine B assay relative to control; type: functional; in short: as §1
# SK-MEL-2 = assay: Antiproliferative activity against human SK-MEL-2 cells assessed as cell growth inhibition at 10 uM incubated for 48 hrs by sulforhodamine B assay relative to control; type: functional; in short: as §1
# M14 = assay: Antiproliferative activity against human M14 cells assessed as cell growth inhibition at 10 uM incubated for 48 hrs by sulforhodamine B assay relative to control; type: functional; in short: as §1
# LOX IMVI = assay: Antiproliferative activity against human LOX IMVI cells assessed as cell growth inhibition at 10 uM incubated for 48 hrs by sulforhodamine B assay relative to control; type: functional; in short: as §1
# U-251 = assay: Antiproliferative activity against human U-251 cells assessed as cell growth inhibition at 10 uM incubated for 48 hrs by sulforhodamine B assay relative to control; type: functional; in short: as §1
# SNB-75 = assay: Antiproliferative activity against human SNB-75 cells assessed as cell growth inhibition at 10 uM incubated for 48 hrs by sulforhodamine B assay relative to control; type: functional; in short: as §1
# SF-268 = assay: Antiproliferative activity against human SF-268 cells assessed as cell growth inhibition at 10 uM incubated for 48 hrs by sulforhodamine B assay relative to control; type: functional; in short: as §1
# SW-620 = assay: Antiproliferative activity against human SW620 cells assessed as cell growth inhibition at 10 uM incubated for 48 hrs by sulforhodamine B assay relative to control; type: functional; in short: as §1
# KM12 = assay: Antiproliferative activity against human KM12 cells assessed as cell growth inhibition at 10 uM incubated for 48 hrs by sulforhodamine B assay relative to control; type: functional; in short: as §1
# HT-29 = assay: Antiproliferative activity against human HT-29 cells assessed as cell growth inhibition at 10 uM incubated for 48 hrs by sulforhodamine B assay relative to control; type: functional; in short: as §1
# HCT-116 = assay: Antiproliferative activity against human HCT-116 cells assessed as cell growth inhibition at 10 uM incubated for 48 hrs by sulforhodamine B assay relative to control; type: functional; in short: as §2
# NCI-H522 = assay: Antiproliferative activity against human NCI-H522 cells assessed as cell growth inhibition at 10 uM incubated for 48 hrs by sulforhodamine B assay relative to control; type: functional; in short: as §1
# NCI-H460 = assay: Antiproliferative activity against human NCI-H460 cells assessed as cell growth inhibition at 10 uM incubated for 48 hrs by sulforhodamine B assay relative to control; type: functional; in short: as §1
# EKVX = assay: Antiproliferative activity against human EKVX cells assessed as cell growth inhibition at 10 uM incubated for 48 hrs by sulforhodamine B assay relative to control; type: functional; in short: as §2
# SR = assay: Antiproliferative activity against human SR cells assessed as cell growth inhibition at 10 uM incubated for 48 hrs by sulforhodamine B assay relative to control; type: functional; in short: as §1
# RPMI-8226 = assay: Antiproliferative activity against human RPMI-8226 cells assessed as cell growth inhibition at 10 uM incubated for 48 hrs by sulforhodamine B assay relative to control; type: functional; in short: as §1
# HL-60 = assay: Antiproliferative activity against human HL-60 cells assessed as cell growth inhibition at 10 uM incubated for 48 hrs by sulforhodamine B assay relative to control; type: functional; in short: as §2
# CCRF-CEM = assay: Antiproliferative activity against human CCRF-CEM cells assessed as cell growth inhibition at 10 uM incubated for 48 hrs by sulforhodamine B assay relative to control; type: functional; in short: as §3
# MDA-MB-468 = assay: Antiproliferative activity against human MDA-MB-468 cells assessed as cell growth inhibition at 10 uM incubated for 48 hrs by sulforhodamine B assay relative to control; type: functional; in short: as §1
# OVCAR-5 = assay: Antiproliferative activity against human OVCAR-5 cells assessed as cell growth inhibition at 10 uM incubated for 48 hrs by sulforhodamine B assay relative to control; type: functional; in short: as §1
# A549 = assay: Antiproliferative activity against human A549 cells assessed as cell growth inhibition at 10 uM incubated for 48 hrs by sulforhodamine B assay relative to control; type: functional; in short: as §3
Structure (SMILES),logD at 1.417 h [1],inhibition at 10 µM (T47D) [%],inhibition at 10 µM (Hs-578T) [%],inhibition at 10 µM (PC-3) [%],inhibition at 10 µM (RXF 393) [%],inhibition at 10 µM (ACHN) [%],inhibition at 10 µM (OVCAR-8) [%],inhibition at 10 µM (OVCAR-3) [%],inhibition at 10 µM (UACC-62) [%],inhibition at 10 µM (SK-MEL-2) [%],inhibition at 10 µM (M14) [%],inhibition at 10 µM (LOX IMVI) [%],inhibition at 10 µM (U-251) [%],inhibition at 10 µM (SNB-75) [%],inhibition at 10 µM (SF-268) [%],inhibition at 10 µM (SW-620) [%],inhibition at 10 µM (KM12) [%],inhibition at 10 µM (HCT-116) [%],inhibition at 10 µM (NCI-H522) [%],inhibition at 10 µM (NCI-H460) [%],also measured
O=Cc1ccc(-c2cn3ccnc3c(-c3ccc4ncn(Cc5ccccc5)c4c3)n2)cc1,1.88,98,45.5,19,25,11.6,44,23.7,37.1,27.8,23,46.9,32,21.4,27.1,4.21,3.69,92.6,25.2,37.8,inhibition at 10 µM (DU-145): 24.3%; inhibition at 10 µM (A498): 11.2%; inhibition at 10 µM (HT-29): 17.5%; inhibition at 10 µM (EKVX): 20.9%; inhibition at 10 µM (SR): 47.5%; inhibition at 10 µM (RPMI-8226): 82.5%; inhibition at 10 µM (HL-60): 16.5%; inhibition at 10 µM (CCRF-CEM): 77.9%
Fc1ccc(-c2cn3ccnc3c(-c3ccc4ncn(C5CCCCC5)c4c3)n2)cc1,2.01,33.3,17.6,53.6,24.4,9.02,9.54,7.88,31,9.82,2.98,3.5,7.94,21,10.7,8.38,3.49,18,15.5,6.12,inhibition at 10 µM (MDA-MB-468): 19.5%; inhibition at 10 µM (DU-145): 1.17%; inhibition at 10 µM (OVCAR-5): 10.3%; inhibition at 10 µM (EKVX): 10.5%; inhibition at 10 µM (A549): 12.8%; inhibition at 10 µM (SR): 20.4%; inhibition at 10 µM (RPMI-8226): 50.1%; inhibition at 10 µM (HL-60): 2.03%; inhibition at 10 µM (CCRF-CEM): 33.4%
Fc1ccccc1-c1cn2ccnc2c(-c2ccc3ncn(C4CCCCC4)c3c2)n1,1.95,77.2,5.26,32.6,12.3,13.2,14.1,0.17,38.2,10.5,2.92,5.77,11.4,29.7,6.04,9.53,2.45,25.8,17.8,8.1,inhibition at 10 µM (MDA-MB-468): 27.6%; inhibition at 10 µM (DU-145): 0.96%; inhibition at 10 µM (OVCAR-5): 6.64%; inhibition at 10 µM (HT-29): 7.26%; inhibition at 10 µM (EKVX): 16%; inhibition at 10 µM (A549): 9.1%; inhibition at 10 µM (SR): 16.3%; inhibition at 10 µM (RPMI-8226): 42.4%; inhibition at 10 µM (HL-60): 9.3%; inhibition at 10 µM (CCRF-CEM): 22.5%
COc1ccccc1-c1cn2ccnc2c(-c2ccc3ncn(C4CCCCC4)c3c2)n1,1.72,36.6,15.8,43.1,0.95,4.48,8.78,6.57,25.1,12.1,1.12,5.13,21,35,8.04,3.4,3.58,28.3,22.2,9.62,inhibition at 10 µM (MDA-MB-468): 14.6%; inhibition at 10 µM (A498): 13.9%; inhibition at 10 µM (OVCAR-5): 6.61%; inhibition at 10 µM (HT-29): 11.1%; inhibition at 10 µM (EKVX): 13.3%; inhibition at 10 µM (A549): 13.9%; inhibition at 10 µM (SR): 26.3%; inhibition at 10 µM (RPMI-8226): 35.9%; inhibition at 10 µM (HL-60): 14.6%; inhibition at 10 µM (CCRF-CEM): 17.4%
CCc1ccc(-c2cn3ccnc3c(-c3ccc4ncn(Cc5ccccc5)c4c3)n2)cc1,1.96,94.8,21.8,50.4,30.7,44.7,30.8,31.2,24.9,14.8,36.4,50.1,46.1,29.3,30.5,18.8,45.7,61.2,45.9,42,inhibition at 10 µM (MDA-MB-468): 17.2%; inhibition at 10 µM (DU-145): 19.1%; inhibition at 10 µM (OVCAR-5): 14.9%; inhibition at 10 µM (HT-29): 68.8%; inhibition at 10 µM (EKVX): 39.7%; inhibition at 10 µM (A549): 45.4%; inhibition at 10 µM (SR): 49.9%; inhibition at 10 µM (RPMI-8226): 55.4%; inhibition at 10 µM (HL-60): 39.6%; inhibition at 10 µM (CCRF-CEM): 49.7%
Clc1ccc(-c2cn3ccnc3c(-c3ccc4ncn(C5CCCCC5)c4c3)n2)cc1,1.51,27.6,6.35,24.6,6.73,5.45,3.78,10.8,30.5,10.9,10,14.8,11.3,31.1,4.83,14,10.6,7.34,19.8,4.14,inhibition at 10 µM (MDA-MB-468): 10.6%; inhibition at 10 µM (OVCAR-5): 0.84%; inhibition at 10 µM (HT-29): 16.4%; inhibition at 10 µM (EKVX): 13.1%; inhibition at 10 µM (A549): 11.6%; inhibition at 10 µM (SR): 18.5%; inhibition at 10 µM (RPMI-8226): 19%; inhibition at 10 µM (HL-60): 15.6%; inhibition at 10 µM (CCRF-CEM): 11.4%
